Source: ChEMBL document CHEMBL3769358, “Arylboronic acids as dual-action FAAH and TRPV1 ligands” (Bioorg Med Chem Lett, 2016)

Target: T1, Transient receptor potential cation channel subfamily V member 1 (Homo sapiens, UniProt Q8NER1)
Experiment: Agonist activity at recombinant human TRPV1 channel expressed in HEK293 cells assessed as increase in intracellular Ca2+ concentration by Fluo-4-AM dye based spectrofluorimetry relative to ionomycin
Type: cell-based
In short: (§1)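 HEK293 cells stably expressing human TRPV1, grown in MEM with non-essential amino acids, 10% FBS and 2 mM glutamine at 37 °C, 5% CO2. Cells loaded 1 h at room temperature with Fluo-4-AM (4 µM), washed into Tyrode's buffer pH 7.4, about 100,000 cells per stirred cuvette. Fluorescence (ex 488/em 516 nm) read at 25 °C. Efficacy normalised to 4 µM ionomycin, with wild-type HEK293 response subtracted when significant. EC50 from GraphPad; n = 4.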

T1 sequence (Q8NER1 whole entry): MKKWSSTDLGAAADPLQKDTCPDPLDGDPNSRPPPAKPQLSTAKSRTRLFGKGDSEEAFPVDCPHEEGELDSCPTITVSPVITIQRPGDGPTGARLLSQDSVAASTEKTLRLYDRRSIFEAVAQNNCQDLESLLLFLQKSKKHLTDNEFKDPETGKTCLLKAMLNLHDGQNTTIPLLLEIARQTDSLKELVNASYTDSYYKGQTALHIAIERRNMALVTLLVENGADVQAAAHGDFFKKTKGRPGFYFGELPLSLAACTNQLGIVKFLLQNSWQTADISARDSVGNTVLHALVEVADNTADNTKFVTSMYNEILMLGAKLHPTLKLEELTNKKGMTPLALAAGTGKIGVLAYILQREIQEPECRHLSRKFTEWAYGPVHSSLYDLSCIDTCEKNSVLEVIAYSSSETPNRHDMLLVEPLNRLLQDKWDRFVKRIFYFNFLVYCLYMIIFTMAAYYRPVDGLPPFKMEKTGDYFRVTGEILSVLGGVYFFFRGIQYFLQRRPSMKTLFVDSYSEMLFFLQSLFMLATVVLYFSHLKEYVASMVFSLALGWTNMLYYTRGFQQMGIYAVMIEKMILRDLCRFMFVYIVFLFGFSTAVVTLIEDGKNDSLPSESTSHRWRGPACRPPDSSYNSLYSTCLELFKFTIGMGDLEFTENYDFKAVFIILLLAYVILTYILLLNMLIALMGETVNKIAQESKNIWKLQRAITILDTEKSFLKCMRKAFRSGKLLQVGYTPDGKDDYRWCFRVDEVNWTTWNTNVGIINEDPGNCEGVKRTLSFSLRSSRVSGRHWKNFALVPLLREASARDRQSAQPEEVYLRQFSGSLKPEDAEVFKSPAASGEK

SMILES | Efficacy
O=C(/C=C/c1ccc(Cl)cc1)Nc1ccc(B(O)O)cc1 | < 10%
O=C(CCCCCc1ccccc1)NCc1ccc(B(O)O)cc1 | 41.1%
O=C(Cc1ccc(B(O)O)cc1)NCCCCc1ccccc1 | 44.9%
COc1cc(CNC(=O)CCCCCCCc2ccccc2)ccc1B(O)O | 62.5%
O=C(CCCCCCCc1ccccc1)Nc1ccc(B(O)O)cc1 | < 10%
O=C(/C=C/c1ccc(Cl)cc1)NCc1ccc(B(O)O)cc1 | < 10%
O=C(NCc1ccccc1)c1ccc(B(O)O)cc1 | < 10%
O=C(Cc1ccc(B(O)O)cc1)NCc1ccc(-c2ccccc2)cc1 | 27.4%
O=C(Oc1ccc(C(F)(F)F)cc1)N1CCN(c2ncccc2C(F)(F)F)CC1 | < 10%
O=C(Cc1ccc(O)cc1)NCCCCCCCc1ccccc1 | 64.7%
CCCCC/C=C\C/C=C\C/C=C\C/C=C\CCCC(=O)NCCc1c[nH]c2ccc(O)cc12 | < 10%
O=C(Nc1ccc(-c2ccccc2)cc1)c1ccc(B(O)O)cc1 | 12.5%
O=C(Cc1ccc(B(O)O)cc1)NCc1ccccc1 | < 10%
O=C(CCCCCCCc1ccccc1)NCc1ccc(B(O)O)cc1 | 54.7%
O=C(NCCCCc1ccccc1)c1ccc(B(O)O)cc1 | < 10%
CCCCCCCCCc1ccc(B(O)O)cc1 | < 10%
O=C(Cc1ccc(B(O)O)cc1)NCCCCCc1ccccc1 | 62.8%
O=C(NCCc1ccc(O)cc1)c1ccc(B(O)O)cc1 | < 10%
CCCCCCCC/C=C\CCCCCCCC(=O)NCc1ccc(B(O)O)c(OC)c1 | 49.2%

SMILES | Efficacy
COc1cccc(NC(=O)/C=C/c2ccc(Cl)cc2)c1 | < 10%
O=C(/C=C/c1ccc(Cl)cc1)Nc1cccc(B(O)O)c1 | < 10%
O=C(Cc1ccccc1)NCCCCCCCc1ccccc1 | 54.6%
CC(C)(C)c1ccc(NC(=O)Cc2ccc(B(O)O)cc2)cc1 | < 10%
CCCCCCCC/C=C\CCCCCCCC(=O)NCc1ccc(B(O)O)cc1 | 42.2%
O=C(CCc1ccccc1)NCc1ccc(B(O)O)cc1 | 60.2%
CC(C)(C)c1ccc(NC(=O)NCc2ccc(B(O)O)cc2)cc1 | < 10%
CC(C)(C)c1ccc(NC(=O)Nc2ccc(B(O)O)cc2)cc1 | < 10%
O=C(NCc1ccc(-c2ccccc2)cc1)c1ccc(B(O)O)cc1 | < 10%
COc1cc(CNC(=O)CCCCCc2ccccc2)ccc1B(O)O | 59.3%
CC(C)(C)c1ccc(NC(=O)c2ccc(B(O)O)cc2)cc1 | < 10%
O=C(CCCCCc1ccccc1)Nc1ccc(B(O)O)cc1 | < 10%
O=C(NCc1ccc(B(O)O)cc1)c1ccc(-c2ccccc2)cc1 | 22%
OB(O)c1ccc(-c2ccccc2)cc1 [BIPHENYLBORONIC ACID] | < 10%
O=C(NCCCCCc1ccccc1)c1ccc(B(O)O)cc1 | < 10%
COc1cc(CNC(=O)Nc2ccc(C(C)(C)C)cc2)ccc1B(O)O | < 10%
O=C(Cc1ccc(B(O)O)cc1)NCCCCCCCc1ccccc1 | 52.5%
O=C(Cc1ccc(-c2ccccc2)cc1)Nc1ccc(B(O)O)cc1 | < 10%
CC(C)(C)c1ccc(C(=O)Nc2ccc(B(O)O)cc2)cc1 | 39.3%

Target: T1, Transient receptor potential cation channel subfamily V member 1
Experiment: Agonist activity at recombinant human TRPV1 channel expressed in HEK293 cells assessed as increase in intracellular Ca2+ concentration by Fluo-4-AM dye based spectrofluorimetry
Type: cell-based
In short: as §1

SMILES | EC50
O=C(CCCCCc1ccccc1)NCc1ccc(B(O)O)cc1 | 1530 nM
O=C(Cc1ccc(B(O)O)cc1)NCCCCc1ccccc1 | 1990 nM
COc1cc(CNC(=O)CCCCCCCc2ccccc2)ccc1B(O)O | 51 nM
O=C(Cc1ccc(B(O)O)cc1)NCc1ccc(-c2ccccc2)cc1 | 310 nM
O=C(Cc1ccc(O)cc1)NCCCCCCCc1ccccc1 | 170 nM
O=C(Nc1ccc(-c2ccccc2)cc1)c1ccc(B(O)O)cc1 | 3970 nM
O=C(CCCCCCCc1ccccc1)NCc1ccc(B(O)O)cc1 | 1000 nM
O=C(Cc1ccc(B(O)O)cc1)NCCCCCc1ccccc1 | 2250 nM
CCCCCCCC/C=C\CCCCCCCC(=O)NCc1ccc(B(O)O)c(OC)c1 | 20 nM
O=C(Cc1ccccc1)NCCCCCCCc1ccccc1 | 660 nM
CCCCCCCC/C=C\CCCCCCCC(=O)NCc1ccc(B(O)O)cc1 | 22 nM
O=C(CCc1ccccc1)NCc1ccc(B(O)O)cc1 | 320 nM
COc1cc(CNC(=O)CCCCCc2ccccc2)ccc1B(O)O | 1460 nM
O=C(NCc1ccc(B(O)O)cc1)c1ccc(-c2ccccc2)cc1 | 4230 nM
O=C(Cc1ccc(B(O)O)cc1)NCCCCCCCc1ccccc1 | 370 nM
CC(C)(C)c1ccc(C(=O)Nc2ccc(B(O)O)cc2)cc1 | 520 nM

Target: T1, Transient receptor potential cation channel subfamily V member 1
Experiment: Antagonist activity at recombinant human TRPV1 channel expressed in HEK293 cells assessed as inhibition of capsiacin-induced Ca2+ flux preincubated for 5 mins followed by capsiacin challenge by Fluo-4-AM dye based spectrofluorimetry
Type: cell-based
In short: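 Fluo-4-loaded HEK293 cells stably expressing human TRPV1, in Tyrode's buffer pH 7.4, read at 25 °C (ex 488/em 516 nm). Test compound added to the cuvette 5 min before 0.1 µM capsaicin. IC50 taken as half-maximal inhibition of capsaicin-induced [Ca2+]i rise, calculated in GraphPad; mean of n = 4.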

SMILES | IC50
O=C(/C=C/c1ccc(Cl)cc1)Nc1ccc(B(O)O)cc1 | 1390 nM
O=C(CCCCCc1ccccc1)NCc1ccc(B(O)O)cc1 | 2890 nM
O=C(Cc1ccc(B(O)O)cc1)NCCCCc1ccccc1 | 2190 nM
COc1cc(CNC(=O)CCCCCCCc2ccccc2)ccc1B(O)O | 34 nM
O=C(CCCCCCCc1ccccc1)Nc1ccc(B(O)O)cc1 | > 10000 nM
O=C(/C=C/c1ccc(Cl)cc1)NCc1ccc(B(O)O)cc1 | > 10000 nM
O=C(NCc1ccccc1)c1ccc(B(O)O)cc1 | > 10000 nM
O=C(Cc1ccc(B(O)O)cc1)NCc1ccc(-c2ccccc2)cc1 | 5530 nM
O=C(Cc1ccc(O)cc1)NCCCCCCCc1ccccc1 | 260 nM
O=C(Nc1ccc(-c2ccccc2)cc1)c1ccc(B(O)O)cc1 | > 10000 nM
O=C(Cc1ccc(B(O)O)cc1)NCc1ccccc1 | > 10000 nM
O=C(CCCCCCCc1ccccc1)NCc1ccc(B(O)O)cc1 | 500 nM
O=C(NCCCCc1ccccc1)c1ccc(B(O)O)cc1 | > 10000 nM
CCCCCCCCCc1ccc(B(O)O)cc1 | > 10000 nM
O=C(Cc1ccc(B(O)O)cc1)NCCCCCc1ccccc1 | 2530 nM
O=C(NCCc1ccc(O)cc1)c1ccc(B(O)O)cc1 | > 10000 nM
CCCCCCCC/C=C\CCCCCCCC(=O)NCc1ccc(B(O)O)c(OC)c1 | 32 nM
COc1cccc(NC(=O)/C=C/c2ccc(Cl)cc2)c1 | 190 nM

SMILES | IC50
O=C(/C=C/c1ccc(Cl)cc1)Nc1cccc(B(O)O)c1 | 41 nM
O=C(Cc1ccccc1)NCCCCCCCc1ccccc1 | 1210 nM
CC(C)(C)c1ccc(NC(=O)Cc2ccc(B(O)O)cc2)cc1 | > 10000 nM
CCCCCCCC/C=C\CCCCCCCC(=O)NCc1ccc(B(O)O)cc1 | 47 nM
O=C(CCc1ccccc1)NCc1ccc(B(O)O)cc1 | 230 nM
CC(C)(C)c1ccc(NC(=O)NCc2ccc(B(O)O)cc2)cc1 | 4130 nM
CC(C)(C)c1ccc(NC(=O)Nc2ccc(B(O)O)cc2)cc1 | 1950 nM
O=C(NCc1ccc(-c2ccccc2)cc1)c1ccc(B(O)O)cc1 | > 10000 nM
COc1cc(CNC(=O)CCCCCc2ccccc2)ccc1B(O)O | 1530 nM
CC(C)(C)c1ccc(NC(=O)c2ccc(B(O)O)cc2)cc1 | 750 nM
O=C(CCCCCc1ccccc1)Nc1ccc(B(O)O)cc1 | > 10000 nM
O=C(NCc1ccc(B(O)O)cc1)c1ccc(-c2ccccc2)cc1 | 7110 nM
OB(O)c1ccc(-c2ccccc2)cc1 [BIPHENYLBORONIC ACID] | > 10000 nM
O=C(NCCCCCc1ccccc1)c1ccc(B(O)O)cc1 | > 10000 nM
COc1cc(CNC(=O)Nc2ccc(C(C)(C)C)cc2)ccc1B(O)O | 8110 nM
O=C(Cc1ccc(B(O)O)cc1)NCCCCCCCc1ccccc1 | 370 nM
O=C(Cc1ccc(-c2ccccc2)cc1)Nc1ccc(B(O)O)cc1 | > 10000 nM
CC(C)(C)c1ccc(C(=O)Nc2ccc(B(O)O)cc2)cc1 | 780 nM

Target: T2, Fatty-acid amide hydrolase 1 (Rattus norvegicus, UniProt P97612)
T2 sequence (P97612 whole entry): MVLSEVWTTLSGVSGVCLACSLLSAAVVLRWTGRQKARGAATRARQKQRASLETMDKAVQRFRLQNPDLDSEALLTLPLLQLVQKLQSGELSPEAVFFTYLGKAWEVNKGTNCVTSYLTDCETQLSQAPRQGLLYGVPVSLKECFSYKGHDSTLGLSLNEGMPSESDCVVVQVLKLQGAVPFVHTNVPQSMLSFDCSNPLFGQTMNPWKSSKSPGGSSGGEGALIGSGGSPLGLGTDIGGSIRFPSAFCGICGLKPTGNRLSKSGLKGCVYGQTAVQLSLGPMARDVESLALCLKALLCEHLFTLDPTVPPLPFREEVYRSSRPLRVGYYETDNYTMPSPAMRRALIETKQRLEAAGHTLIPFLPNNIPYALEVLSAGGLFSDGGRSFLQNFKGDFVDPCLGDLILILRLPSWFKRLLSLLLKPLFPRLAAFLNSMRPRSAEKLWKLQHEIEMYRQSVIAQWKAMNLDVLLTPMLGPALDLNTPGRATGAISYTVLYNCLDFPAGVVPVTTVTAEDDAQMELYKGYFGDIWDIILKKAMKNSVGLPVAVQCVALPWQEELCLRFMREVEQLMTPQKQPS
Experiment: Inhibition of rat brain FAAH assessed as hydrolysis of [14C]AEA to [14C]Ethanolamine incubated for 30 mins by scintillation counting method

SMILES | IC50
O=C(/C=C/c1ccc(Cl)cc1)Nc1ccc(B(O)O)cc1 | 560 nM
O=C(CCCCCc1ccccc1)NCc1ccc(B(O)O)cc1 | 1080 nM
O=C(Cc1ccc(B(O)O)cc1)NCCCCc1ccccc1 | 1170 nM
COc1cc(CNC(=O)CCCCCCCc2ccccc2)ccc1B(O)O | 1770 nM
O=C(CCCCCCCc1ccccc1)Nc1ccc(B(O)O)cc1 | 390 nM
O=C(/C=C/c1ccc(Cl)cc1)NCc1ccc(B(O)O)cc1 | 1510 nM
O=C(NCc1ccccc1)c1ccc(B(O)O)cc1 | 2870 nM
O=C(Cc1ccc(B(O)O)cc1)NCc1ccc(-c2ccccc2)cc1 | 280 nM
O=C(Nc1ccc(-c2ccccc2)cc1)c1ccc(B(O)O)cc1 | 150 nM
O=C(Cc1ccc(B(O)O)cc1)NCc1ccccc1 | > 10000 nM
O=C(CCCCCCCc1ccccc1)NCc1ccc(B(O)O)cc1 | 470 nM
O=C(NCCCCc1ccccc1)c1ccc(B(O)O)cc1 | 580 nM
CCCCCCCCCc1ccc(B(O)O)cc1 | 2920 nM
O=C(Cc1ccc(B(O)O)cc1)NCCCCCc1ccccc1 | 630 nM
O=C(NCCc1ccc(O)cc1)c1ccc(B(O)O)cc1 | > 10000 nM
CCCCCCCC/C=C\CCCCCCCC(=O)NCc1ccc(B(O)O)c(OC)c1 | > 10000 nM
COc1cccc(NC(=O)/C=C/c2ccc(Cl)cc2)c1 | > 10000 nM
O=C(/C=C/c1ccc(Cl)cc1)Nc1cccc(B(O)O)c1 | > 10000 nM

SMILES | IC50
O=C(Cc1ccccc1)NCCCCCCCc1ccccc1 | > 10000 nM
CC(C)(C)c1ccc(NC(=O)Cc2ccc(B(O)O)cc2)cc1 | > 10000 nM
CCCCCCCC/C=C\CCCCCCCC(=O)NCc1ccc(B(O)O)cc1 | > 10000 nM
O=C(CCc1ccccc1)NCc1ccc(B(O)O)cc1 | > 10000 nM
CC(C)(C)c1ccc(NC(=O)NCc2ccc(B(O)O)cc2)cc1 | 1990 nM
CC(C)(C)c1ccc(NC(=O)Nc2ccc(B(O)O)cc2)cc1 | > 10000 nM
O=C(NCc1ccc(-c2ccccc2)cc1)c1ccc(B(O)O)cc1 | 1860 nM
COc1cc(CNC(=O)CCCCCc2ccccc2)ccc1B(O)O | 1320 nM
CC(C)(C)c1ccc(NC(=O)c2ccc(B(O)O)cc2)cc1 | 5500 nM
O=C(CCCCCc1ccccc1)Nc1ccc(B(O)O)cc1 | 570 nM
O=C(NCc1ccc(B(O)O)cc1)c1ccc(-c2ccccc2)cc1 | 330 nM
OB(O)c1ccc(-c2ccccc2)cc1 [BIPHENYLBORONIC ACID] | 790 nM
O=C(NCCCCCc1ccccc1)c1ccc(B(O)O)cc1 | 180 nM
COc1cc(CNC(=O)Nc2ccc(C(C)(C)C)cc2)ccc1B(O)O | 4280 nM
O=C(Cc1ccc(B(O)O)cc1)NCCCCCCCc1ccccc1 | 250 nM
O=C(Cc1ccc(-c2ccccc2)cc1)Nc1ccc(B(O)O)cc1 | > 10000 nM
CC(C)(C)c1ccc(C(=O)Nc2ccc(B(O)O)cc2)cc1 | > 10000 nM

Target: T1, Transient receptor potential cation channel subfamily V member 1
Experiment: Antagonist activity at recombinant human TRPV1 channel expressed in HEK293 cells assessed as inhibition of capsiacin-induced Ca2+ flux by Fluo-4 dye based spectrofluorimetry assay

SMILES | IC50
COc1cccc(NC(=O)/C=C/c2ccc(Cl)cc2)c1 | 270 nM
